Measurements: ChEMBL document CHEMBL5653605, “Reduced VEGF production, angiogenesis, and vascular regrowth contribute to the antitumor properties of dual mTORC1/mTORC2 inhibitors” (Cancer Res, 2011)
The source made the active and inactive calls.

What was measured:
[1] = biological target: Vascular endothelial growth factor receptor 2 (Homo sapiens, UniProt P35968)
[2] = tested on: Pancreatic islet cell carcinoma; test: Antivascular activity against pancreatic islet cell carcinoma in RIP-Tag2 mouse assessed as reduction in CD31-positive tumor blood vessels at 200 mg/kg, po qd administered via gavage and measured after 7 days by immunohistochemical staining based fluorescence microscopic analysis relative to control; assay type: functional; set-up: scale not given: the % may be the effect or the level left; conditions: time 7 day
Procedure, shortened: (§1)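 For 7 days, RIP-Tag2 mice, 9–10 weeks old, received 75 mg/kg gavage BID, 200 mg/kg gavage QD, or 20 mg/kg ip QD. Perfusion-fixed tumors cut at 60–80 µm and stained for CD31 and type IV collagen basement membrane. Vessel area density from fluorescence images with threshold 30–50; sprouts and empty basement membrane sleeves examined by confocal microscopy. 3–8 mice/group; ANOVA, Fisher PLSD.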

[3] = tested on: Pancreatic islet cell carcinoma; test: Additive antitumor activity in pancreatic islet cell carcinoma in RIP-Tag2 mouse assessed as induction of apoptosis by measuring increase in activated caspase-3 level at 100 mg/kg, po qd administered via gavage for 4 days in presence of OXA-01 by immunohistochemistry analysis relative to control; assay type: functional; conditions: time 4 day
Procedure, shortened: (§2)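 Perfusion-fixed tumor sections (60–80 µm) stained for phospho-histone H3 (proliferation) or activated caspase-3 (apoptosis) and quantified from confocal images. 3–8 mice/group; ANOVA, Fisher PLSD.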

[4] = tested on: Pancreatic islet cell carcinoma; test: Additive antitumor activity in pancreatic islet cell carcinoma in RIP-Tag2 mouse assessed as reduction in proliferation by measuring reduction in phospho-histone H3 level at 100 mg/kg, po qd administered via gavage for 4 days in presence of OXA-01 by immunohistochemistry analysis; assay type: functional, organism-based; conditions: time 4.0 day
Procedure, shortened: as §2

[5] = tested on: Pancreatic islet cell carcinoma; test: Antivascular activity in pancreatic islet cell carcinoma in RIP-Tag2 mouse assessed as reduction in intratumoral hemorrhage by measuring reduction in TER-119 immunoreactivity at 200 mg/kg, po qd administered via gavage and measured after 7 days by confocal microscopic analysis relative to control; assay type: functional; set-up: scale not given: the % may be the effect or the level left; conditions: time 7 day
Procedure, shortened: (§3)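 Regrowth design in 10-week-old RIP-Tag2 mice: OSI-930 200 mg/kg gavage QD for 7 days, then 4 days of vehicle, 75 mg/kg gavage BID, or 20 mg/kg ip QD; controls received vehicle for 11 days. Perfusion-fixed sections stained for CD31 for vessel density or for the erythrocyte marker TER-119, quantified by confocal microscopy. 3–8 mice/group; ANOVA, Fisher PLSD.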

[6] = tested on: Pancreatic islet cell carcinoma; test: Antivascular activity in pancreatic islet cell carcinoma in RIP-Tag2 mouse assessed as reduction in intratumoral hemorrhage by measuring reduction in TER-119 immunoreactivity at 200 mg/kg, po qd administered via gavage for 7 days followed by cessation and measured after 4 days by confocal microscopic analysis relative to control; assay type: functional; set-up: scale not given: the % may be the effect or the level left; conditions: time 7 day
Procedure, shortened: as §3

[7] = tested on: Pancreatic islet cell carcinoma; test: Antivascular activity against pancreatic islet cell carcinoma in RIP-Tag2 mouse assessed as reduction in vascular sprouts at 200 mg/kg, po qd administered via gavage and measured after 7 days by immunohistochemical staining based fluorescence microscopic analysis relative to control; assay type: functional; set-up: scale not given: the % may be the effect or the level left; conditions: time 7 day
Procedure, shortened: as §1

[8] = tested on: Pancreatic islet cell carcinoma; test: Antivascular activity against pancreatic islet cell carcinoma in RIP-Tag2 mouse assessed as appearance of empty basement membrane sleeves at 200 mg/kg, po qd administered via gavage and measured after 7 days by immunohistochemical staining based fluorescence microscopic analysis; assay type: functional, organism-based; conditions: time 7.0 day
Procedure, shortened: as §1

[9] = tested on: Pancreatic islet cell carcinoma; test: Antitumor activity in pancreatic islet cell carcinoma in RIP-Tag2 mouse assessed as induction of apoptosis by measuring increase in activated caspase-3 level at 100 mg/kg, po qd administered via gavage for 4 days in presence of rapamycin by immunohistochemistry analysis; assay type: functional, organism-based; conditions: time 4.0 day
Procedure, shortened: as §2

[10] = tested on: Pancreatic islet cell carcinoma; test: Antitumor activity against pancreatic islet cell carcinoma in RIP-Tag2 mouse assessed as reduction in VEGF-B expression at 20 mg/kg, ip qd measured after 7 days by immunoprecipitation based densitometric analysis; assay type: functional, organism-based; conditions: time 7.0 day
Procedure, shortened: (§4)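 VEGF in tumor lysates from treated RIP-Tag2 mice (9–10 weeks old at start; 75 mg/kg gavage BID or 20 mg/kg ip QD) measured with mouse angiogenesis antibody arrays, read as pixel density. 3–8 mice/group, SEM; ANOVA with Fisher PLSD.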

[11] = tested on: OVCAR-3; test: Inhibition of S6K phosphorylation at 235/236 residues in serum deprived/insulin stimulated human OVCAR-3 cells harboring PTEN and wild type PI3K at 0.001 to 10 uM preincubated for 2 hrs followed by insulin stimulation and measured immediately by Western blot analysis; assay type: cell-based; conditions: dose 0.001-10 µM
[12] = tested on: Pancreatic islet cell carcinoma; test: Antitumor activity in pancreatic islet cell carcinoma in RIP-Tag2 mouse assessed as induction of apoptosis by measuring increase in activated caspase-3 level at 20 mg/kg, ip qd […] for 4 days in presence of OSI-930 by immunohistochemistry analysis; assay type: functional, organism-based; conditions: time 4.0 day
Procedure, shortened: as §2

[13] = tested on: Pancreatic islet cell carcinoma; test: Antitumor activity against pancreatic islet cell carcinoma in RIP-Tag2 mouse assessed as reduction in VEGF production by measuring reduction in fluorescence in entire tumor at 20 mg/kg, ip qd measured after 7 days by immunohistochemical staining based confocal microscopic analysis relative to control; assay type: functional; set-up: scale not given: the % may be the effect or the level left; conditions: time 7 day
Procedure, shortened: (§5)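 Treatment began in RIP-Tag2 mice at 9–10 weeks: 75 mg/kg gavage BID for 1, 4 or 7 days, or 20 mg/kg ip QD for 7 days; vehicle Labrifil or water. Tissue fixed by vascular perfusion and 60–80 µm sections stained for VEGF with CD31. VEGF fluorescence intensity measured over whole tumor, tumor cells, or tumor vessels. 3–8 mice/group; ANOVA, Fisher PLSD.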

[14] = tested on: Pancreatic islet cell carcinoma; test: Antivascular activity against pancreatic islet cell carcinoma in RIP-Tag2 mouse assessed as reduction in vascular sprouts at 20 mg/kg, ip qd measured after 7 days by immunohistochemical staining based fluorescence microscopic analysis relative to control; assay type: functional; set-up: scale not given: the % may be the effect or the level left; conditions: time 7 day
Procedure, shortened: as §1

[15] = biological target: Eukaryotic translation initiation factor 4E-binding protein 1 (Homo sapiens) (UniProt Q13541); test: Inhibition of 4E-BP1 phosphorylation at Ser 37/46 residues in serum deprived/insulin stimulated human OVCAR-3 cells harboring PTEN and wild type PI3K at 0.001 to 10 uM preincubated for 2 hrs followed by insulin stimulation and measured immediately by Western blot analysis; assay type: cell-based; conditions: dose 0.001-10 µM
Chain of Eukaryotic translation initiation factor 4E-binding protein 1 (Homo sapiens) (Q13541 whole entry): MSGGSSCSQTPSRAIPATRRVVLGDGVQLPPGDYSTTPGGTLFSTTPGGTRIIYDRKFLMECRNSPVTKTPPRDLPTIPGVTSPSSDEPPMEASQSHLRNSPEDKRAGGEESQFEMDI

[16] = tested on: Mus musculus; test: In vivo inhibition of AKT phosphorylation in RIP-Tag2 mouse with pancreatic islet cell carcinoma 20 mg/kg, ip qd measured after 7 days by immunohistochemistry; assay type: functional, organism-based; conditions: time 7.0 day
Procedure, shortened: (§6)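 RIP-Tag2 mice, 9–10 weeks old, given 20 mg/kg QD ip for 7 days; perfusion-fixed, 60–80 µm tumor sections immunostained for phospho-4E-BP1, phospho-Akt or phospho-S6K together with CD31; fluorescence/confocal imaging; 3–8 mice per group.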

[17] = tested on: Pancreatic islet cell carcinoma; test: Antivascular activity against pancreatic islet cell carcinoma in RIP-Tag2 mouse assessed as appearance of empty basement membrane sleeves at 20 mg/kg, ip qd measured after 7 days by immunohistochemical staining based confocal microscopic analysis; assay type: functional, organism-based; conditions: time 7.0 day
Procedure, shortened: as §1

[18] = tested on: Pancreatic islet cell carcinoma; test: Antivascular activity in pancreatic islet cell carcinoma in RIP-Tag2 mouse assessed as reduction in intratumoral hemorrhage by measuring reduction in TER-119 immunoreactivity at 20 mg/kg, ip qd pretreated with OSI-930 for 7 days at 200 mg/kg, po followed by compound administration and measured after 4 days by confocal microscopic analysis relative to control; assay type: functional; set-up: scale not given: the % may be the effect or the level left; conditions: time 4 day
Procedure, shortened: as §3

[19] = biological target: RAC-alpha serine/threonine-protein kinase (Homo sapiens) (UniProt P31749); test: Inhibition of AKT phosphorylation at Ser 473 site in serum deprived/insulin stimulated human OVCAR-3 cells harboring PTEN and wild type PI3K at 0.001 to 10 uM preincubated for 2 hrs followed by insulin stimulation and measured immediately by Western blot analysis; assay type: cell-based; conditions: dose 0.001-10 µM
Chain of RAC-alpha serine/threonine-protein kinase (Homo sapiens) (P31749 whole entry): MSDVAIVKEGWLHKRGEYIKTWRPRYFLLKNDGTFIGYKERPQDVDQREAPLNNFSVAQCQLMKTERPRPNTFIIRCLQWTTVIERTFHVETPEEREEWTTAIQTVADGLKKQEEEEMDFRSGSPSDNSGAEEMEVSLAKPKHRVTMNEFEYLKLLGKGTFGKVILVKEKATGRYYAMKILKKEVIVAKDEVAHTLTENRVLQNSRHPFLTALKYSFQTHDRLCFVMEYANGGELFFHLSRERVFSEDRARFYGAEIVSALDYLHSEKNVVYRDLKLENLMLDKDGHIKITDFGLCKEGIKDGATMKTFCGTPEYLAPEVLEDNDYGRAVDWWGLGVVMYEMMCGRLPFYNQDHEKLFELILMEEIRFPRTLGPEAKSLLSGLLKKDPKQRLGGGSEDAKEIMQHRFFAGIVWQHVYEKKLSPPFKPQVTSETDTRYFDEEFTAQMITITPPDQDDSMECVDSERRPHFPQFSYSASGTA

[20] = tested on: Mus musculus; test: In vivo inhibition of 4E-BP1 phosphorylation in RIP-Tag2 mouse with pancreatic islet cell carcinoma 20 mg/kg, ip qd measured after 7 days by immunohistochemistry; assay type: functional, organism-based; conditions: time 7.0 day
Procedure, shortened: as §6

[21] = tested on: Pancreatic islet cell carcinoma; test: Antitumor activity against pancreatic islet cell carcinoma in RIP-Tag2 mouse assessed as reduction in VEGF production by measuring reduction in tumor cell associated fluorescence intensity at 20 mg/kg, ip qd measured after 7 days by immunohistochemical staining based confocal microscopic analysis relative to control; assay type: functional; set-up: scale not given: the % may be the effect or the level left; conditions: time 7 day
Procedure, shortened: as §5

[22] = tested on: Pancreatic islet cell carcinoma; test: Antitumor activity against pancreatic islet cell carcinoma in RIP-Tag2 mouse assessed as reduction in VEGF production by measuring reduction in tumor vessels associated fluorescence intensity at 20 mg/kg, ip qd measured after 7 days by immunohistochemical staining based confocal microscopic analysis relative to control; assay type: functional; set-up: scale not given: the % may be the effect or the level left; conditions: time 7 day
Procedure, shortened: as §5

[23] = tested on: Pancreatic islet cell carcinoma; test: Antitumor activity against pancreatic islet cell carcinoma in RIP-Tag2 mouse assessed as reduction in VEGF-A expression at 20 mg/kg, ip qd measured after 7 days by immunoprecipitation based densitometric analysis; assay type: functional, organism-based; conditions: time 7.0 day
Procedure, shortened: as §4

[24] = tested on: Mus musculus; test: In vivo inhibition of S6K phosphorylation in RIP-Tag2 mouse with pancreatic islet cell carcinoma 20 mg/kg, ip qd measured after 7 days by immunohistochemistry analysis; assay type: functional, organism-based; conditions: time 7.0 day
Procedure, shortened: as §6

[25] = tested on: Mus musculus; test: In vivo inhibition of S6 phosphorylation at 235/236 residues in nu/nu CD-1 mouse xenografted with human GEO cells at 20 mg/kg administered for 12 days and measured 2 to 24 hrs post last dose by Western blot analysis; assay type: functional, organism-based; conditions: time 290-312 hrs
Procedure, shortened: (§7)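 GEO s.c. xenografts in nu/nu CD-1 mice; 20 mg/kg for 12 days; tumors snap-frozen at 2, 8, 24 h, lysed in Triton X-100/HEPES pH 7.4 buffer with phosphatase inhibitors; phospho and total 4E-BP1 (37/46) or S6 (235/236) by Western blot; n=2.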

[26] = tested on: Pancreatic islet cell carcinoma; test: Antivascular activity in pancreatic islet cell carcinoma in RIP-Tag2 mouse assessed as suppression of tumor regrowth by measuring reduction in vessel density at 20 mg/kg, ip qd pretreated with OSI-930 for 7 days at 200 mg/kg, po followed by compound administration and measured after 4 days (reference value: 18%); assay type: functional; set-up: scale not given: the % may be the effect or the level left; conditions: time 4 day
Procedure, shortened: as §3

[27] = biological target: Proline-rich AKT1 substrate 1 (Homo sapiens) (UniProt Q96B36); test: Inhibition of PRAS40 phosphorylation at Ser 246 residue in serum deprived/insulin stimulated human OVCAR-3 cells harboring PTEN and wild type PI3K at 0.001 to 10 uM preincubated for 2 hrs followed by insulin stimulation and measured immediately by Western blot analysis; assay type: cell-based; conditions: dose 0.001-10 µM
[28] = tested on: Pancreatic islet cell carcinoma; test: Antivascular activity against pancreatic islet cell carcinoma in RIP-Tag2 mouse assessed as reduction in CD31-positive tumor blood vessels at 20 mg/kg, ip qd measured after 7 days by immunohistochemical staining based fluorescence microscopic analysis; assay type: functional, organism-based; conditions: time 7.0 day
Procedure, shortened: as §1

[29] = tested on: OVCAR-3; test: Inhibition of S6K at […] residues in serum deprived/insulin stimulated human OVCAR-3 cells harboring PTEN and wild type PI3K assessed as inhibition of s6 substrate phosphorylation at […] residue at 0.001 to 10 uM preincubated for 2 hrs followed by insulin stimulation and measured immediately by Western blot analysis; assay type: cell-based; conditions: dose 0.001-10 µM
[30] = tested on: Mus musculus; test: In vivo inhibition of 4E-BP1 phosphorylation at Ser37/46 residues in nu/nu CD-1 mouse xenografted with human GEO cells at 20 mg/kg administered for 12 days and measured 2 to 24 hrs post last dose by Western blot analysis; assay type: functional, organism-based; conditions: time 290-312 hrs
Procedure, shortened: as §7

Chain of Vascular endothelial growth factor receptor 2 (P35968 whole entry): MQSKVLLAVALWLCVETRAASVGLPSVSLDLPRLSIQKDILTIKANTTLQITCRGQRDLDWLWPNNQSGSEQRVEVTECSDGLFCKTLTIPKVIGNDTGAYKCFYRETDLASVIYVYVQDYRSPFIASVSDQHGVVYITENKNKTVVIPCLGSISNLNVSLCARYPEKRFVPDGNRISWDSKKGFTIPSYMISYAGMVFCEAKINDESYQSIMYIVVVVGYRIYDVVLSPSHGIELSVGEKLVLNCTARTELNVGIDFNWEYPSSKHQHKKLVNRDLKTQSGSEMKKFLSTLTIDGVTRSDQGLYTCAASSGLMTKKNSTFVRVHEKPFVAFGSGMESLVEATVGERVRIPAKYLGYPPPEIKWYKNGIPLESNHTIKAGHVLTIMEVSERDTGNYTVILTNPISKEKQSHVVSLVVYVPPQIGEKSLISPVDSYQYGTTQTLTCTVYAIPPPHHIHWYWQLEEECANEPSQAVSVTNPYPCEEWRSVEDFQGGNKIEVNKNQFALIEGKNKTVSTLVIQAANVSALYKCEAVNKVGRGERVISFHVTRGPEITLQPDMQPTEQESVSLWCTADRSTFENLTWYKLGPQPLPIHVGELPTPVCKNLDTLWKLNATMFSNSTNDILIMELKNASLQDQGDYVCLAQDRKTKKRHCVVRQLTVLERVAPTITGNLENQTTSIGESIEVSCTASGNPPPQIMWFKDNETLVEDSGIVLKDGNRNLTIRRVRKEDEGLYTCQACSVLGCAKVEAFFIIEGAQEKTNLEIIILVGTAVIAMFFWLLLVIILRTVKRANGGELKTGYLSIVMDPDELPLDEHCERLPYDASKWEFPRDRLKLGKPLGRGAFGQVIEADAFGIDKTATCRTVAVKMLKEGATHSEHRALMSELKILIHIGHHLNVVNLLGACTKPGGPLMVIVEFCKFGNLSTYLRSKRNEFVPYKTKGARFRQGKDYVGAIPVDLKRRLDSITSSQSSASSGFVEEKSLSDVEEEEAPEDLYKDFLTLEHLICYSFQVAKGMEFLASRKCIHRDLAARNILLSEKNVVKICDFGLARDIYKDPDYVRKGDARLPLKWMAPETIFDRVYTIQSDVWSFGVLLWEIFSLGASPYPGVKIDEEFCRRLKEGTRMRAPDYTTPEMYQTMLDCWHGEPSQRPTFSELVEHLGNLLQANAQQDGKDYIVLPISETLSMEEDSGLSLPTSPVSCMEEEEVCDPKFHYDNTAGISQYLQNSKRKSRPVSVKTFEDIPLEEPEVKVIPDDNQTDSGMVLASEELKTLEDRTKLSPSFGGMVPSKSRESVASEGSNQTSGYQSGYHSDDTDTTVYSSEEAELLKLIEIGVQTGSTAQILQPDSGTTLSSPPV

O=C(Nc1ccc(OC(F)(F)F)cc1)c1sccc1NCc1ccnc2ccccc12 [OSI-930]
IC50 [1]: 9 nM | Activity [2]: 61% | Activity [3]: 700% | Activity [4]: Active | Activity [5]: 72% | Activity [6]: 28% | Activity [7]: 61% | Activity [8]: Active | Activity [9]: inactive

CO[C@H]1C[C@@H]2CC[C@@H](C)[C@@](O)(O2)C(=O)C(=O)N2CCCC[C@H]2C(=O)O[C@H]([C@H](C)C[C@@H]2CC[C@@H](O)[C@H](OC)C2)CC(=O)[C@H](C)/C=C(\C)[C@@H](O)[C@@H](OC)C(=O)[C@H](C)C[C@H](C)/C=C/C=C/C=C/1C [SIROLIMUS]
Activity [10]: inactive | inhibition [11]: Active | Activity [12]: inactive | Activity [13]: 21% | Activity [14]: 21% | inhibition [15]: inactive | inhibition [16]: inactive | Activity [17]: inactive | Activity [18]: 48% | inhibition [19]: inactive | inhibition [20]: inactive | Activity [21]: 34% | Activity [22]: 20% | Activity [23]: inactive | inhibition [24]: Active | inhibition [25]: Active | Activity [26]: 15% | inhibition [27]: inactive | Activity [28]: inactive | inhibition [29]: Active | inhibition [30]: Active
